ChEMBL document CHEMBL3085739, “Design, synthesis, and biological evaluation of 2-oxo-3,4-dihydropyrimido[4,5-d]pyrimidinyl derivatives as new irreversible epidermal growth factor receptor inhibitors with improved pharmacokinetic properties” (J Med Chem, 2013)
In brackets after ≈: the same amount, converted by molar mass. Activity calls are given as the source filed them. The calls are words filed in the database; no cut-off is given here.

Columns and labels:
Mus musculus = experiment: Toxicity in SCID nude mouse xenografted with human NCI-H1975 cells assessed as mortality at 10 to 30 mg/kg, po qd after 14 days; format: organism-based; set-up: dose 10-30 mg/kg, route oral; conditions: in vivo, 336 h
Summary of the method: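 SCID mice (six weeks old) implanted subcutaneously in the right flank with H1975 cells (2 × 10⁶/mouse). Once tumours averaged 200−300 mm³, animals were randomized (n = 5 per group) and given vehicle or drug orally once daily for 14 days. Vehicle: 1% DMSO, 5% EtOH, 15% castor oil, 79% H₂O, at 0.1 mL/20 g. Mice were watched for morbidity, and body weight was recorded every other day.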

NCI-H1975 [1] = experiment: Antitumor activity against human NCI-H1975 cells xenografted in SCID nude mouse assessed as tumor growth inhibition at 30 mg/kg, po qd after 14 days; format: functional; conditions: NCI-H1975, 336 h, read-out: TGI
Summary of the method: (§1)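 SCID mice (6 weeks) were given H1975 cells subcutaneously in the right flank at 2 × 10^6 per mouse. At 200−300 mm3, n = 5 per group were randomized to daily oral vehicle or compound at 10 or 30 mg/kg for 14 days. Vehicle: 1% DMSO, 5% EtOH, 15% castor oil, 79% H2O. Tumors (W²·L/2) and body weight were measured every other day; TGI was calculated against vehicle controls.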

NCI-H1975 [2] = experiment: Antitumor activity against human NCI-H1975 cells xenografted in SCID nude mouse assessed as tumor growth inhibition at 10 mg/kg, po qd after 14 days; format: functional; conditions: NCI-H1975, 336 h, read-out: TGI; summary of the method: as §1
[3] = Antiproliferative activity against human HL7702 cells after 72 hrs by MTS assay; format: cell-based; conditions: L02, 72 h
NCI-H358 = experiment: Antiproliferative activity against human NCI-H358 cells expressing wild-type EGFR after 72 hrs by MTS assay; format: cell-based; conditions: NCI-H358, 72 h
[4] = Antiproliferative activity against human H1299 cells expressing wild-type EGFR after 72 hrs by MTS assay; format: cell-based; conditions: NCI-H1299, 72 h
Summary of the method: (§2)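 MTS proliferation assay: cells exposed to compound for 72 h at six concentrations (0.1 nM to 10 μM), each concentration run six times. Cell number per line set to give an absorbance of 0.5–1.2 at […]. IC50 from a nonlinear sigmoidal dose–response fit. Values are means of at least three independent experiments.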

[5] = Antiproliferative activity against human 95-D cells expressing wild-type EGFR after 72 hrs by MTS assay; format: cell-based; summary of the method: as §2
[6] = molecular target: Proto-oncogene tyrosine-protein kinase receptor Ret (Homo sapiens) (UniProt P07949); experiment: Binding affinity to RET (unknown origin)
Sequence of Proto-oncogene tyrosine-protein kinase receptor Ret (Homo sapiens) (P07949 whole entry): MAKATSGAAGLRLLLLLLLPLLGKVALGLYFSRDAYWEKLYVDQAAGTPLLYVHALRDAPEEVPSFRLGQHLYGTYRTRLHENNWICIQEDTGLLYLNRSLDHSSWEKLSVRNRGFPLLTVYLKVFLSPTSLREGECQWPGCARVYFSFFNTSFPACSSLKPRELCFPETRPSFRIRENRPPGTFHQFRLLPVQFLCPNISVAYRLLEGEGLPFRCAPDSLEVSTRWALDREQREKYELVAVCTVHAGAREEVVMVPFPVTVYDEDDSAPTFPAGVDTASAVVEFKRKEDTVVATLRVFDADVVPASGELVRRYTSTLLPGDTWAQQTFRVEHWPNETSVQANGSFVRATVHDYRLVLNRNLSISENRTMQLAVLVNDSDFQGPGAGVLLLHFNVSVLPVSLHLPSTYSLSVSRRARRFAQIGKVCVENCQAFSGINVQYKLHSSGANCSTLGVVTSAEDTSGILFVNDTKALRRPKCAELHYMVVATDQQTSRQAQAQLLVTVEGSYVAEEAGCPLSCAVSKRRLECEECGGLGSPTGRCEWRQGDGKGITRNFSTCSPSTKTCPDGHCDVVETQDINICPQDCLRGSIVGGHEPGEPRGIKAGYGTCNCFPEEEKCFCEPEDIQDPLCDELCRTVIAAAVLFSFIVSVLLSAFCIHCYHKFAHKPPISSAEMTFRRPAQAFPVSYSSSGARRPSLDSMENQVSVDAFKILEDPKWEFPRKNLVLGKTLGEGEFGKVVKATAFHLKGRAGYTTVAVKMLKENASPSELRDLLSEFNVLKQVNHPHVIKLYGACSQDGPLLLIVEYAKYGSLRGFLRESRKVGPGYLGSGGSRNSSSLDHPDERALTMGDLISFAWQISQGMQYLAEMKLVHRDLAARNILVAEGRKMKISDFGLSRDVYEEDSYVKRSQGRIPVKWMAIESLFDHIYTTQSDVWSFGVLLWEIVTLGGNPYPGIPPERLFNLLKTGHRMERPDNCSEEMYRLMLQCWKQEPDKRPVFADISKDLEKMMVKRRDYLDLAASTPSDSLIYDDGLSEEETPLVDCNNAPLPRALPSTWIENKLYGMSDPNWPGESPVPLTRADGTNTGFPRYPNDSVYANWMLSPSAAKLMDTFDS

[7] = molecular target: Platelet-derived growth factor receptor beta (Homo sapiens) (UniProt P09619); experiment: Binding affinity to PDGFRbeta (unknown origin)
Sequence of Platelet-derived growth factor receptor beta (Homo sapiens) (P09619 whole entry): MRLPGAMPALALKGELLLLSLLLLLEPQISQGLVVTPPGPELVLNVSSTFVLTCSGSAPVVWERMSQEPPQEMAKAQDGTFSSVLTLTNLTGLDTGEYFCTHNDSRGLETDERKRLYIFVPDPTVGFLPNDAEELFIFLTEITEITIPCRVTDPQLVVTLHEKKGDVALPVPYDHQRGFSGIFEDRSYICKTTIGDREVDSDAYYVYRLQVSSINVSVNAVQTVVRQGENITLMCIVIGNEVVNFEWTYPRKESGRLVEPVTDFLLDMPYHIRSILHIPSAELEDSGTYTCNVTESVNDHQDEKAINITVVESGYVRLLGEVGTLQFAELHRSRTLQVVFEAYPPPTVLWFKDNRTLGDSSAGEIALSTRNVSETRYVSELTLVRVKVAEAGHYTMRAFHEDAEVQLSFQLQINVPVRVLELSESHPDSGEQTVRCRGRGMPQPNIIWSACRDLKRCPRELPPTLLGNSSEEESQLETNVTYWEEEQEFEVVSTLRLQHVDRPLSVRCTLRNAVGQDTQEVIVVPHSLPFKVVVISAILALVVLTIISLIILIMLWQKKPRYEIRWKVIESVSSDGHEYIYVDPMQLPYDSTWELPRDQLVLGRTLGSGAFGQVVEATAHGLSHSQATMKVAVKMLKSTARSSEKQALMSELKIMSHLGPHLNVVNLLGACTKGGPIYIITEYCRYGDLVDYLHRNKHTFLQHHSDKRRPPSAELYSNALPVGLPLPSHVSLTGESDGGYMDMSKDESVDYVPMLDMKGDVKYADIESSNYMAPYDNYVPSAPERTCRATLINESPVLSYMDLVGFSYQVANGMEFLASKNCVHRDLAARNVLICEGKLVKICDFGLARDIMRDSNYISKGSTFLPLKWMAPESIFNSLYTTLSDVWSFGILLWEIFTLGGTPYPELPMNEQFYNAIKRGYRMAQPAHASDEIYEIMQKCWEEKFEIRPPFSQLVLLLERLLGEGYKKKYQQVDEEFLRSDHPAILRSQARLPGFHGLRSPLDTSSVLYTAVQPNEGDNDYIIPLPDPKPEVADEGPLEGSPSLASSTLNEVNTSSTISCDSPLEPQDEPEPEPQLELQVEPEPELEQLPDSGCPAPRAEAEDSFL

[8] = molecular target: T1, Dual specificity mitogen-activated protein kinase kinase 5 (Homo sapiens) (UniProt Q13163); experiment: Binding affinity to MEK5 (unknown origin)
T1 sequence (whole entry): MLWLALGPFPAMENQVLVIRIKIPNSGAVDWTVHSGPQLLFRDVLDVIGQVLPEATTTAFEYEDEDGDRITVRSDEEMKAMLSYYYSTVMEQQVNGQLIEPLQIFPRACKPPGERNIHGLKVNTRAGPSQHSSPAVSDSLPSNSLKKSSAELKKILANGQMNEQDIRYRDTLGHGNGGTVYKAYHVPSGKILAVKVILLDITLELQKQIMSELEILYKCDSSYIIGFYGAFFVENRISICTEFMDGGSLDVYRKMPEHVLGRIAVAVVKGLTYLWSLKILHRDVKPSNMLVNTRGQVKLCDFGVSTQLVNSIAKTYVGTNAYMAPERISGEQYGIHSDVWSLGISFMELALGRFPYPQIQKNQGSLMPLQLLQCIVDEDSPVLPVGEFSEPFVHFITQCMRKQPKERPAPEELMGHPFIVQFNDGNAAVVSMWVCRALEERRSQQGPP

[9] = molecular target: Receptor-type tyrosine-protein kinase FLT3 (Homo sapiens) (UniProt P36888); experiment: Binding affinity to FLT3 (unknown origin)
Sequence of Receptor-type tyrosine-protein kinase FLT3 (Homo sapiens) (P36888 whole entry, the tested form may be a part): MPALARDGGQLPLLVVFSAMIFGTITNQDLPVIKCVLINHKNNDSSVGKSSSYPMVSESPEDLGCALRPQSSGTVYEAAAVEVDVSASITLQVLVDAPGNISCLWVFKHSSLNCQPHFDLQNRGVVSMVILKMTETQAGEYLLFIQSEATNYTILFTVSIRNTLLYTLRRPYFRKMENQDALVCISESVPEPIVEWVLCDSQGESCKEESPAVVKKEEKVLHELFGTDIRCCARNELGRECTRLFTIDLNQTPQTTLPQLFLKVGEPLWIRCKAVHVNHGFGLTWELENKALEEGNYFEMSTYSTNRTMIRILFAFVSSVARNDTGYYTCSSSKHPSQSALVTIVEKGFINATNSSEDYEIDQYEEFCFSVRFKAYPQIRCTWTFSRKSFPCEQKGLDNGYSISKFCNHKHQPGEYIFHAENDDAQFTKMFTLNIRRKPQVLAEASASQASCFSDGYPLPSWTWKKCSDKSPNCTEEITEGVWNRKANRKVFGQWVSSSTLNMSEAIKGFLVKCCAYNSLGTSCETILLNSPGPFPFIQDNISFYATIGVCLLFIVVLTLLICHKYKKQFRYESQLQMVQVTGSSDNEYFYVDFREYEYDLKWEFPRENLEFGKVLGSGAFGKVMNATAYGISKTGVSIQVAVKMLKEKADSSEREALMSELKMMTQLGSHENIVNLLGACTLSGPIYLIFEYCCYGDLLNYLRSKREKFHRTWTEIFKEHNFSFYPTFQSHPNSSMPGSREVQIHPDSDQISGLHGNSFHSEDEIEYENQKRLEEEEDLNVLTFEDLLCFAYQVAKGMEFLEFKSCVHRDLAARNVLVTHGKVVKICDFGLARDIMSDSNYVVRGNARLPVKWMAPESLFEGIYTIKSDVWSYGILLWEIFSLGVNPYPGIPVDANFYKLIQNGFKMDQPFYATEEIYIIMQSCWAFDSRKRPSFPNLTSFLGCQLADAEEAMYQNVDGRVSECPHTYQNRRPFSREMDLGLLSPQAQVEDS

[10] = molecular target: Epithelial discoidin domain-containing receptor 1 (Homo sapiens) (UniProt Q08345); experiment: Binding affinity to DDR1 (unknown origin)
[11] = molecular target: Tyrosine-protein kinase ABL1 (Homo sapiens) (UniProt P00519); experiment: Binding affinity to ABL1 (unknown origin)
[12] = molecular target: T2, Epidermal growth factor receptor (Homo sapiens, UniProt P00533, L858R/T790M); experiment: Binding affinity to EGFR L858R/T790M double mutant (unknown origin)
T2 sequence (P00533 25-1210 T790M/L858R limits assumed): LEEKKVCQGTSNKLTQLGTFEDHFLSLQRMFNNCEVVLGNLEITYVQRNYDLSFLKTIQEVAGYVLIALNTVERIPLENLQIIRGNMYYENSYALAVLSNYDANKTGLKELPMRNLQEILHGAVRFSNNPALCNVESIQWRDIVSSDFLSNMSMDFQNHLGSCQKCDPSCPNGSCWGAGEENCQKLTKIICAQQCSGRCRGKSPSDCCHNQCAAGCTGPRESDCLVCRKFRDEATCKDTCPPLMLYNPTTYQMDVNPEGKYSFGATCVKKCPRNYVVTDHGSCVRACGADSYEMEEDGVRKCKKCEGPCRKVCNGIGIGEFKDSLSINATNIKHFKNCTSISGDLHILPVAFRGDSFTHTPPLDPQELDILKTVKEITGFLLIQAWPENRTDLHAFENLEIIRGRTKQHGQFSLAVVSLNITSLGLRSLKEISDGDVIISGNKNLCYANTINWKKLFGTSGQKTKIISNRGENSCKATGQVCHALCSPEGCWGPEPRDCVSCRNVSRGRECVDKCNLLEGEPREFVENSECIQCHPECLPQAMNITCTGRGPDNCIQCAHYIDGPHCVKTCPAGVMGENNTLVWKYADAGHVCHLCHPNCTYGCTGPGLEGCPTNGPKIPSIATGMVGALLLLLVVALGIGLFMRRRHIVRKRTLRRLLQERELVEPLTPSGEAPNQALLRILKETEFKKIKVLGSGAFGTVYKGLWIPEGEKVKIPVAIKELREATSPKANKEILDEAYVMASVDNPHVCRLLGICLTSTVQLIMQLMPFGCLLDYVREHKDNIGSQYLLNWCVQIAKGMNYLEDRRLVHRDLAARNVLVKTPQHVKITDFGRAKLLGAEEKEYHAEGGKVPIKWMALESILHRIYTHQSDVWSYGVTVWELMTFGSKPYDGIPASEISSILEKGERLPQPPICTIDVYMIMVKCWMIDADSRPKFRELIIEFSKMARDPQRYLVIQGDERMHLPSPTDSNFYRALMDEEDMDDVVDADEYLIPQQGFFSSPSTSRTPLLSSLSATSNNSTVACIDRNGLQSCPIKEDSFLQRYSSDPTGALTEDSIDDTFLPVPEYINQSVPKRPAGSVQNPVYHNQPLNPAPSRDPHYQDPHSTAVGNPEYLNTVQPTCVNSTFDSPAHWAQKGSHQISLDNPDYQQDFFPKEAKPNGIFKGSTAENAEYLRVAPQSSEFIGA

[13] = molecular target: Epidermal growth factor receptor (Homo sapiens, UniProt P00533, T790M); experiment: Inhibition of EGFR T790M mutant (unknown origin); format: protein assay
NCI-H1975 [14] = experiment: Effect on AKT protein level in human NCI-H1975 cells at 3 to 330 nM after 2 hrs by Western blotting analysis; format: functional, cell-based
Summary of the method: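 H1975 cells were grown 24 h, then treated for 2 h with DMSO or 3–330 nM compound. Lysates were sonicated, run on SDS-PAGE, blotted to PVDF, blocked in 5% BSA/TBST, and probed for phospho/total EGFR (pY1068), Akt and Erk1/2 (pT202/pY204) with peroxidase secondary antibodies. Blots are representative of three experiments.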

[15] = Oral bioavailability in Sprague-Dawley rat at 25 mg/kg by LC/MS analysis; format: ADME, organism-based; conditions: in vivo
Summary of the method: (§3)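 Male Sprague-Dawley rats (180−220 g), n = 4 per route, single iv dose 5 mg/kg or oral gavage 25 mg/kg. Vehicle was 2% DMSO, 4% EtOH, 4% castor oil, 90% H2O. Orbital sinus blood was taken from 2 min to 72 h into heparinized tubes. Plasma levels were measured by LC/MS with propranolol internal standard and analysed by pharmacokinetic modelling.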

[16] = Clearance in Sprague-Dawley rat at 5 mg/kg, iv by LC/MS analysis; format: ADME, organism-based; set-up: dose 5 mg/kg, route intravenous; conditions: in vivo; summary of the method: as §3
[17] = AUC (0 to infinity) in Sprague-Dawley rat at 25 mg/kg, po by LC/MS analysis; format: ADME, organism-based; set-up: dose 25 mg/kg, route oral, time infinity; conditions: plasma; summary of the method: as §3
[18] = AUC (0 to infinity) in Sprague-Dawley rat at 5 mg/kg, iv by LC/MS analysis; format: ADME, organism-based; set-up: time infinity, dose 5 mg/kg, route intravenous; conditions: plasma; summary of the method: as §3
[19] = Cmax in Sprague-Dawley rat at 25 mg/kg, po by LC/MS analysis; format: ADME, organism-based; set-up: dose 25 mg/kg, route oral; conditions: in vivo; summary of the method: as §3
[20] = Cmax in Sprague-Dawley rat at 5 mg/kg, iv by LC/MS analysis; format: ADME, organism-based; set-up: dose 5 mg/kg, route intravenous; conditions: in vivo; summary of the method: as §3
[21] = Thermodynamic aqueous solubility of the compound in PBS buffer at pH 6.8 after 24 hrs by HPLC analysis; format: physicochemical; conditions: PBS buffer, pH 6.8; read-out: Therm_solubility
Summary of the method: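 Compound was shaken in aqueous buffer at pH 6.8 for 24 h at ambient temperature; dissolved concentration was measured by HPLC.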

NCI-H1975 [22] = experiment: Antiproliferative activity against human NCI-H1975 cells expressing EGFR L858R/T790M double mutant after 72 hrs by MTS assay; format: functional, cell-based; conditions: NCI-H1975, 72 h
[23] = molecular target: T2, Epidermal growth factor receptor; experiment: Inhibition of EGFR L858R/T790M double mutant (unknown origin) after 1.5 hrs by FRET-based Z'-Lyte assay; format: protein assay
[24] = test system: Epidermal growth factor receptor (Homo sapiens), P00533 [L858R,T790M]; conditions: NCI-H1975, 110 nM

C=CC(=O)N1CC[C@H](N2C(=O)N(c3ccccc3)Cc3cnc(Nc4ccc(N5CCN(C)CC5)c(C)c4)nc32)C1
Activity (Mus musculus): Non-toxic | inhibition in vivo at 30 mg/kg (NCI-H1975 [1]): 56.8% | inhibition in vivo at 10 mg/kg (NCI-H1975 [2]): 35.4% | IC50 [3]: > 10 µM | IC50 (NCI-H358): > 20 µM | IC50 [4]: 5.1 µM | IC50 [5]: 4 µM | Activity [6]: Active | Activity [7]: Active | Activity [8]: Active | Activity [9]: Active | Activity [10]: Active | Activity [11]: Active | Kd [12]: 1.4 nM | IC50 [13]: 10 nM | Activity (NCI-H1975 [14]): inactive | bioavailability [15]: 30% | clearance [16]: 51.7 mL/min/kg | AUC(0-inf) [17]: 2490 ng·h/mL | AUC(0-inf) [18]: 1640 ng·h/mL | Cmax [19]: 1040 ng/mL | Cmax [20]: 3980 ng/mL | solubility thermodynamic at 24 h [21]: 1270 µg/mL (≈ 2290 µM) | IC50 (NCI-H1975 [22]): 47 nM | IC50 [23]: 9.2 nM | inhibition [24]: Active
